Only some compounds are listed: those with a hit (about 3.3% of all), similar ones and a draw of the others.
ABCG2 block = blocks JC-1 efflux by human ABCG2 transporter; Q9UNQ0; AID 1325; inhibition, % at 6.6 µM; 190,000 tested, 0.1% active; IgMXP3 cells, flow cytometry;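 active = inhibition above 80%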
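Read-out basis: Efflux inhibition in percent versus controls | Test system: ABCG2 IgMXP3 and barcoded ABCB1 CCRF-Adr cell mix | Quantity: 3 million cells/mL in well | Schedule: 10 min at 25 °C | Control set: Nicardipine as high control, DMSO as low control | Reagent: JC-1 as fluorescent efflux pump substrate | Signal: Flow cytometry of retained JC-1 fluorescence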
KCC2 mod = modulates chloride dependent transport by human KCC2; Q9H2X9; KCC2 cells, thallium flux FluoZin-2 fluorescence; B-score of Tl+ flux slope (higher = more flux/activation; lower = inhibition) at 10 µM; 190,000 tested, 2.2% active;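 active = thallium flux slope and its plate-corrected score both differing from the plate sample mean at a set confidence after two filtering rounds, in either direction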;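 note: slope of fluorescence scaled to starting intensity during 10 to 20 s after thallium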
ROMK mod = modulators of human ROMK potassium channel; B-score at 10 µM; Tet-inducible ROMK, thallium flux fluorescence; actives lie on both sides; 130,000 tested, 2% active; AID 1918;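 active = signal ratio slope over the read window, or its plate-corrected B-score, at least 3 SD from the plate mean, either direction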;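 note: B-score of the F/F0 ratio slope over 7 to 12 s after thallium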
PMI act = phosphomannose isomerase (human) activation; P34949; purified human PMI, coupled resazurin fluorescence, 20 min; active compounds read high; 1 = vehicle control, 0 substrate-free wells; activation factor at 20 µM; 190,000 tested, 0.005% active; AID 1214;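 active = activation factor of 2 or more at 20 µM, relative to plate controls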
PMI act satM6P = increases human PMI activity with near-saturating mannose 6-phosphate; coupled PMI enzyme assay, resazurin fluorescence, 20 min; active compounds read high; 1 = untreated enzyme, 0 = substrate-free blank; 190,000 tested, 0.34% active; P34949; AID 1216; activation factor at 20 µM;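 active = activation factor of 2 or more at 20 µM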
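Test system: human phosphomannose isomerase with PGI, G6PDH, diaphorase coupling enzymes; Amount: PMI at 15 ng/mL final; Reagent: Mannose-6-phosphate 1.0 mM (near-saturating) plus 0.22 mM NADP+; Timing: 20 min, room temperature; Technique: resorufin fluorescence at Ex 544/Em 590 nm; Dosing: 20 µM single dose.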
ABCB1 inh = blocks JC-1 efflux by human ABCB1 transporter; CCRF-Adr cells, flow cytometry; P08183; AID 1326; inhibition, % at 6.6 µM; 190,000 tested, 0.067% active; in the data active = inhibition above about 40%;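 note: higher value means more JC-1 retained so stronger ABCB1 efflux block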
Target sequence (P08183 whole entry, looked up): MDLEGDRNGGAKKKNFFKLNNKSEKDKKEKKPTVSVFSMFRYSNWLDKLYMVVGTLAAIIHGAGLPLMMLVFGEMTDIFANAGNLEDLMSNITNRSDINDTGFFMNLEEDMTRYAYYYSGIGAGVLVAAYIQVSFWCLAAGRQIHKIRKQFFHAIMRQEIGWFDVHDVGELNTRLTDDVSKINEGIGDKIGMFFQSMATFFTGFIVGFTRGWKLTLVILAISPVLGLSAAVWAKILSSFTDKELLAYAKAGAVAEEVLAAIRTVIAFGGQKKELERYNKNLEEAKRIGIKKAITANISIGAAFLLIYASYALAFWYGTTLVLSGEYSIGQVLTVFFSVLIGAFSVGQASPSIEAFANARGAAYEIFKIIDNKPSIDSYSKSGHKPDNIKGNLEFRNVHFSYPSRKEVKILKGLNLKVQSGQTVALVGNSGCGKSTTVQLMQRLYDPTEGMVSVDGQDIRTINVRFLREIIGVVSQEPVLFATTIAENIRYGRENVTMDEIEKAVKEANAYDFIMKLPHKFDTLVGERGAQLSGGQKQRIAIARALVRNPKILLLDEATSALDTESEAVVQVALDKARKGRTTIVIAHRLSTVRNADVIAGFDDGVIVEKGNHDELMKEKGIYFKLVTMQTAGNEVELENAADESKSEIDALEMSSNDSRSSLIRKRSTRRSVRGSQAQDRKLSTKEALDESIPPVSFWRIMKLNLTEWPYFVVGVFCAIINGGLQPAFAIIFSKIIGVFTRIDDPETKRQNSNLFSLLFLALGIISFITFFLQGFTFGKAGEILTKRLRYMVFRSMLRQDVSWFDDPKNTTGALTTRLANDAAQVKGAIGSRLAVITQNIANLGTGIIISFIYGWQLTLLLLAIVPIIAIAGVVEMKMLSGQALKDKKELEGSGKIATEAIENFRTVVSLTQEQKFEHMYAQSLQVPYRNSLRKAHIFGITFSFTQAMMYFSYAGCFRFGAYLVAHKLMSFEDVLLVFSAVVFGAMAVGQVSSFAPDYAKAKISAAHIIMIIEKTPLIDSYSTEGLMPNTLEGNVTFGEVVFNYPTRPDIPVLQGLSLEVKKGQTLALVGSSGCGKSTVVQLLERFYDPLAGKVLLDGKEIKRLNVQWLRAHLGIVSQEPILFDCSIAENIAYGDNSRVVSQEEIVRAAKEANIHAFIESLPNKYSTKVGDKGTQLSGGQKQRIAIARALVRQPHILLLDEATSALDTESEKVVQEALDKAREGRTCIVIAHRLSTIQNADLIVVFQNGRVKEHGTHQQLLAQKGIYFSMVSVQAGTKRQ
KCC2 sec1 = KCC2 (human) modulation, secondary assay; shares compounds with KCC2 mod; HEK293-KCC2, thallium flux, FluoZin2 fluorescence; active compounds read high; normalised thallium flux (F/F0 slope) at 10 µM; 3,700 tested, 15% active;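 active = thallium flux slope above the same plate's solvent-only control mean plus 3 SD; inconclusive = the two replicate wells disagree; inactive = no significant difference from solvent-only control wells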
KCC2 bumet counter = bumetanide-insensitive thallium flux in KCC2 cells with ouabain, counter-screen | shares compounds with KCC2 mod | HEK293-KCC2 + bumetanide/ouabain, thallium flux FluoZin2; active compounds read high | normalized thallium flux at 10 µM | 3,700 tested, 49% active | AID 1714;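 active = thallium entry rate above the same plate's blocked-transporter control wells by more than 3 SD; inconclusive = the two repeat wells disagree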;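 note: raw slope of fluorescence over initial fluorescence between 10 and 20 s after thallium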
KCC2 secondary2 = confirmation of human KCC2 transport modulators | shares compounds with KCC2 mod | normalized thallium flux at 10 µM | HEK293-KCC2, thallium flux FluoZin2 fluorescence; actives lie on both sides; F/F0 rise rate, 10–20 s post-thallium | 3,700 tested, 23% active;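 active = thallium flux slope more than 3 SD above or below the plate's solvent-only control mean, mostly below; inconclusive = the two repeat wells disagreed; inactive = no significant shift from solvent-only controls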
HEK293 Tl flux = parental HEK flux effect, counter-screen; shares compounds with KCC2 mod; HEK293 parental cells, thallium flux FluoZin2, ouabain; baseline-ratio fluorescence slope, 10–20 s after thallium; thallium flux rate (normalised fluorescence) at 10 µM; 3,700 tested, 46% active; AID 1716;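 active = thallium flux rate significantly above the same plate's solvent-only control wells, beyond their mean plus 3 SD; inconclusive = the two replicate wells gave conflicting results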
KCC2 ouabain = confirmation of human KCC2 modulators with ouabain; shares compounds with KCC2 mod; HEK293-KCC2, thallium flux FluoZin2 fluorescence; bidirectional: low = inhibitor, high = activator; raw Tl+ flux slope (below DMSO = inhibition, above = activation) at 10 µM; 3,700 tested, 48% active; AID 1717;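 active = thallium flux slope beyond 3 SD from same-plate DMSO control mean in most replicates, usually higher, sometimes lower; inconclusive = repeat tests gave conflicting results; inactive = no significant difference from controls in most replicates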;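 note: slope of initial-normalized fluorescence between seconds 10 and 20 after thallium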
HEK counter2 = acts in parental HEK cells, second KCC2 counter-screen. shares compounds with KCC2 mod. 3,700 tested, 33% active. HEK293 parental, thallium flux FluoZin-2 fluorescence slope. AID 1718. thallium flux slope at 10 µM;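 active = thallium flux slope above the same plate's solvent-control mean plus 3 SD in both duplicate wells; inconclusive = duplicate wells that disagreed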;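 note: run without ouabain in cells lacking the KCC2 cotransporter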
Large screens that a line does not name were inactive (follow-up assays come after a bar, where shown).

Cc1nnc(SCC(=O)NC2CCCCC2)s1	none
Cc1cc(C(=O)NNC(=O)c2ccc(C(F)(F)F)cc2)no1	none (no result: ABCG2 block, PMI act, PMI act satM6P, ABCB1 inh)
COc1ccc2c(c1)c(CC(=O)Nc1cccc(S(N)(=O)=O)c1)c(C)n2C(=O)c1ccc(Cl)cc1	none (no result: ABCG2 block, ROMK mod, PMI act, PMI act satM6P, ABCB1 inh)
Fc1ccc(Nc2nc(Oc3ccccc3F)nc(N3CCCC3)n2)cc1	none (no result: KCC2 mod) | KCC2 sec1 inactive | KCC2 bumet counter inactive | KCC2 secondary2 inactive | HEK293 Tl flux inactive | KCC2 ouabain inactive | HEK counter2 inactive
CCOC(=O)c1ccccc1NC(=O)C1COc2ccccc2O1 (centres undefined)	KCC2 mod -5.18 | KCC2 sec1 inactive | KCC2 bumet counter inactive | KCC2 secondary2 inactive | HEK293 Tl flux inactive | KCC2 ouabain inactive | HEK counter2 inactive
CCN(CC)CCNC(=O)c1ccc(NC(=O)c2ccc(F)cc2F)cc1	none
COc1cc(-n2nc(C)c3c2OC(N)=C(C#N)C3c2ccccc2)c(Cl)c(Br)c1O (centres undefined)	KCC2 mod -2.6 (no result: ROMK mod) | KCC2 sec1 inactive | KCC2 bumet counter 0.0028 | KCC2 secondary2 0.027 | HEK293 Tl flux 0.0059 | KCC2 ouabain 0.014 | HEK counter2 inconclusive
CC(=O)Nc1ccc(N=Nc2c(C)[nH]n(C(N)=S)c2=O)cc1	none
Cc1ccccc1NC(=S)N(Cc1ccccc1)Cc1cccs1	none
O=C(O)COc1ccccc1/C=N/NC(=O)c1cc(-c2ccc(Cl)cc2)nc2ccccc12	none (no result: ABCG2 block, ROMK mod, PMI act, PMI act satM6P, ABCB1 inh)
O=C(N/N=C/c1ccccc1OCc1ccccc1)c1cccs1	none
COc1ccccc1CNC(=O)C1CCN(S(=O)(=O)c2ccc3c(c2)OCCCO3)CC1	none (no result: ROMK mod)
Cc1ccc(N=Nc2c(C)[nH]n(C(N)=S)c2=O)cc1C	KCC2 mod 16 | KCC2 sec1 inactive | KCC2 bumet counter 0.067 | KCC2 secondary2 inactive | HEK293 Tl flux 0.021 | KCC2 ouabain 0.06 | HEK counter2 inactive
O=S(=O)(Nc1cc(Sc2cccc3cccnc23)c(O)c2ccccc12)c1ccccc1	KCC2 mod 47.7 (no result: ROMK mod) | KCC2 sec1 0.0351 | KCC2 bumet counter 0.0799 | KCC2 secondary2 0.044 | HEK293 Tl flux 0.0491 | KCC2 ouabain 0.0577 | HEK counter2 0.0152
COc1cccc(-c2csc(N3CCN(C(=O)Nc4ccccc4Cl)CC3)n2)c1	none
Cc1sc2c(c1C)c(=O)nc1scc(C)n12	none (no result: ABCG2 block, PMI act, PMI act satM6P, ABCB1 inh)
O=c1[nH]nc(Sc2ncnc3sccc23)n1CCc1ccccc1	KCC2 mod -3.2 (no result: ROMK mod) | KCC2 sec1 inactive | KCC2 bumet counter inactive | KCC2 secondary2 inactive | HEK293 Tl flux inactive | KCC2 ouabain inactive | HEK counter2 inactive
O=C(CSc1nnc(Cc2ccccc2)o1)N1CCCc2ccccc21	KCC2 mod -6.1 | KCC2 sec1 inactive | KCC2 bumet counter inactive | KCC2 secondary2 0.021 | HEK293 Tl flux inactive | KCC2 ouabain 0.012 | HEK counter2 inconclusive
O=C(CN1CCN(c2ccccc2F)CC1)c1c[nH]c2ccc(F)cc12	KCC2 mod -4 | KCC2 sec1 inactive | KCC2 bumet counter 0.011 | KCC2 secondary2 inactive | HEK293 Tl flux inconclusive | KCC2 ouabain 0.018 | HEK counter2 inactive
COc1ccc(CCNc2cc(N3CCN(C(=O)c4ccccc4F)CC3)ccc2[N+](=O)[O-])cc1OC	none (no result: ROMK mod)
CC(CCc1ccccc1)NC(=S)NC(=O)c1ccco1 (centres undefined)	KCC2 mod 103 | KCC2 sec1 0.035 | KCC2 bumet counter 0.09 | KCC2 secondary2 0.07 | HEK293 Tl flux 0.07 | KCC2 ouabain 0.076 | HEK counter2 0.068
COc1ccccc1C1CCN(C(=O)c2cccs2)CC1	none (no result: ABCG2 block, PMI act, PMI act satM6P, ABCB1 inh)
COc1ccc(CCc2nnc(CCC(=O)NCCc3ncccc3C)o2)cc1	none (no result: PMI act, PMI act satM6P)
CN1CCN(CCCNC(=O)c2ccc(/C=C3\Sc4ccccc4N(Cc4ccc(F)cc4)C3=O)cc2)CC1	KCC2 mod 2.7 | KCC2 sec1 inactive | KCC2 bumet counter inactive | KCC2 secondary2 inactive | HEK293 Tl flux inactive | KCC2 ouabain inactive | HEK counter2 inactive
O=C(Cc1ccccc1[N+](=O)[O-])N1CCc2ccccc2C1	none
CN(/N=C/c1cccnc1)c1cnc2ccccc2n1	none
O=[N+]([O-])c1cccc(-c2cn(-c3ccccc3)c(=S)[nH]2)c1	KCC2 mod 16 | KCC2 sec1 0.014 | KCC2 bumet counter 0.037 | KCC2 secondary2 inactive | HEK293 Tl flux 0.021 | KCC2 ouabain inconclusive | HEK counter2 0.014
CC(=O)N1CCN(C(=S)NC(=O)c2c(-c3ccccc3Cl)noc2C)CC1	none
Cc1cc(NC(=O)c2ccccc2F)n(-c2nc3ccccc3[nH]2)n1	none
Cc1cccc(N2C(=O)CC(N(C(=O)c3ccco3)c3cccc(C)c3)C2=O)c1 (centres undefined)	none
COC(=O)[C@@H](NC(=O)O[C@@H]1C(=O)c2cc(Br)ccc2O[C@H]1c1cccc(OC)c1)C(C)C	KCC2 mod 9.3 | KCC2 sec1 inactive | KCC2 bumet counter 0.013 | KCC2 secondary2 inactive | HEK293 Tl flux 0.015 | KCC2 ouabain inconclusive | HEK counter2 inconclusive
O=C(Nc1cccc(Cl)c1)N1CCN(Cc2ccccc2)CC1	KCC2 mod -4.62 (no result: ROMK mod) | KCC2 sec1 inactive | KCC2 bumet counter inactive | KCC2 secondary2 inactive | HEK293 Tl flux inactive | KCC2 ouabain 0.0294 | HEK counter2 inconclusive

Source: PubChem BioAssay
